ChEMBL document CHEMBL4354800, “Amphiphilic nebramine-based hybrids Rescue legacy antibiotics from intrinsic resistance in multidrug-resistant Gram-negative bacilli” (Eur J Med Chem, 2019)
Active and inactive are the calls of the source. No cut-off for these calls is given here.

How the values were obtained:
[1] = Toxicity in Galleria mellonella larvae assessed as tolerability by measuring larvae deaths at 100 mg/kg incubated for 96 hrs relative to control; type: organism-based; settings: in vivo
[2] = Toxicity in Galleria mellonella larvae assessed as tolerability by measuring larvae deaths at 75 mg/kg incubated for 96 hrs relative to control; type: organism-based; settings: in vivo
[3] = test system: Pseudomonas aeruginosa; assay: Antimicrobial activity against XDR Pseudomonas aeruginosa PA264 infected in Galleria mellonella larvae assessed as survival rate at 25 mg/kg administered 2 hrs post-inoculation measured after 24 hrs relative to control; type: functional, organism-based
[4] = test system: Pseudomonas aeruginosa; assay: Increase in tetracycline uptake in Pseudomonas aeruginosa PAO1 membrane at 25 uM measured every 1 min for 30 mins by fluorescence based assay; type: organism-based; settings: Bacterial membrane
Summary of the method: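 P. aeruginosa PAO1 was grown to OD600 0.6, washed, and resuspended in ¼ volume of 10 mM HEPES, pH 7.2. Cells received varying compound concentrations together with fixed tetracycline. Fluorescence (ex 405 nm, em 535 nm) was recorded every 1 min for 30 min at room temperature. Experiments were done in triplicate and averages reported.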

[5] = test system: Pseudomonas aeruginosa; assay: Disruption of proton gradient in Pseudomonas aeruginosa PAO1 membrane assessed as inhibition of tetracycline uptake at 25 uM measured every 1 min for 30 mins by fluorescence based assay; type: organism-based; settings: Bacterial membrane

COLISTIN [listing 1 of 2 here]
Activity [1]: 90%
Activity [2]: 70%

COLISTIN [listing 2 of 2 here]
Survival [3]: 0%
Activity [4]: Active

N#CC(C#N)=NNc1cccc(Cl)c1
inhibition [5]: Active
